# Test results from ChEMBL document CHEMBL4052812, “Imidazo[1,2-α]pyridines possess adenosine A1 receptor affinity for the potential treatment of cognition in neurological disorders” (Bioorg Med Chem Lett, 2017).
# Tests used:
# [1] = molecular target: Adenosine receptor A2a (Rattus norvegicus) (UniProt P30543); test: (§1) Displacement of [3H]-NECA from A2A receptor in rat striatal membrane in presence of A1 receptor agonist N6-cyclopentyladenosine; format: cell membranes; design: concentration or dose not given beside the values; details: Striatum, concentration not given here
# Method in brief: (§2)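 Competition binding against [3H]NECA (Kd 15.3 nM) on rat striatal membranes, with the A1 agonist CPA present to suppress A1 binding. Nonspecific binding set with 100 µM CPA. Eight concentrations from 0 to 100 µM. Ki from the IC50 of a sigmoidal fit, in triplicate, mean ± SEM. Otherwise percent displacement at 100 µM.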
# Adenosine receptor A2a = Adenosine receptor A2a (Rattus norvegicus, UniProt P30543); test: as §1; format: cell membranes, Striatum; method in brief: as §2
# Adenosine receptor A1 [2] = molecular target: T1, Adenosine receptor A1 (Rattus norvegicus, UniProt P25099); test: (§3) Displacement of [3H]-DPCPX from A1 receptor in rat whole brain membrane; format: cell membranes
# T1 sequence (P25099 whole entry): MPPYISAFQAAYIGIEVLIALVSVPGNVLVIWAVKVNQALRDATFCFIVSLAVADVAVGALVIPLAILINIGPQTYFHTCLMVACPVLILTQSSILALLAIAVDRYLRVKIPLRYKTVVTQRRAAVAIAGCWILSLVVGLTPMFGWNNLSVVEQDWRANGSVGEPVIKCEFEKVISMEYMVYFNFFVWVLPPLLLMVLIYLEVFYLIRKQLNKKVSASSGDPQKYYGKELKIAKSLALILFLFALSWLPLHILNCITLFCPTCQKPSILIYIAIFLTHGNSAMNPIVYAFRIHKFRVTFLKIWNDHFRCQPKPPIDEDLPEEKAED
# Method in brief: (§4)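 Competition binding against [3H]DPCPX (Kd 0.36 nM) on rat whole brain membranes. Nonspecific binding set with 100 µM CPA. Eight test concentrations from 0 to 100 µM. IC50 from a sigmoidal fit of specific binding against log concentration, converted to Ki. Run in triplicate, mean ± SEM. Where no full curve was obtained, percent displacement of radioligand at 100 µM is given.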
# [3] = molecular target: T2, Adenosine receptor A1 (Rattus norvegicus) (UniProt P25099); test: as §3; format: cell membranes; design: concentration or dose not given beside the values; details: concentration not given here; method in brief: as §4
# T2 sequence (whole entry): T1 sequence (P25099 whole entry)
# [4] = molecular target: T2, Adenosine receptor A1 (Rattus norvegicus); test: Ratio of Ki for adenosine receptor A1 in rat brain membrane in presence of GTP to Ki for adenosine receptor A1 in rat brain membrane in absence of GTP; format: cell membranes
# Method in brief: (§5)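 GTP shift test on rat whole brain membranes. [3H]DPCPX binding is run without GTP and with 100 µM GTP added. Ki is taken from a sigmoidal competition curve in each condition, in triplicate. The shift is Ki with GTP divided by Ki without GTP.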
# Adenosine receptor A1 [5] = molecular target: T1, Adenosine receptor A1; test: Displacement of [3H]-DPCPX from A1 receptor in rat whole brain membrane assessed as effect on GTP shift in presence of 100 uM GTP; format: cell membranes; method in brief: as §5
# [6] = Displacement of [3H]CGS21680 from A2A receptor in bovine striatal membrane; format: cell membranes, Bos taurus, Striatum
# [7] = molecular target: T3, Adenosine receptor A1 (Homo sapiens) (UniProt P30542); test: Displacement of [3H]-DPCPX from recombinant human A1 receptor expressed in CHOK1 cells at 100 uM measured after 30 mins by liquid scintillation counting method relative to control; format: cell-based
# T3 sequence (whole entry): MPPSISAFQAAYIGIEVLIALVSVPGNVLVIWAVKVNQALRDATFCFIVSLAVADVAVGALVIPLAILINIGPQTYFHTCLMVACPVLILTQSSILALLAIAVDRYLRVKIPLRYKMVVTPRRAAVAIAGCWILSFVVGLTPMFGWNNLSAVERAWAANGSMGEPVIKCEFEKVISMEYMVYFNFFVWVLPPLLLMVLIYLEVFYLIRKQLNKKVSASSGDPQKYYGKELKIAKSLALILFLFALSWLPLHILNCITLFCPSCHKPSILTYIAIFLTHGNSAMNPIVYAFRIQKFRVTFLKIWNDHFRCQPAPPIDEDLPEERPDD
# Adenosine receptor A2a, sequence (P30543 whole entry): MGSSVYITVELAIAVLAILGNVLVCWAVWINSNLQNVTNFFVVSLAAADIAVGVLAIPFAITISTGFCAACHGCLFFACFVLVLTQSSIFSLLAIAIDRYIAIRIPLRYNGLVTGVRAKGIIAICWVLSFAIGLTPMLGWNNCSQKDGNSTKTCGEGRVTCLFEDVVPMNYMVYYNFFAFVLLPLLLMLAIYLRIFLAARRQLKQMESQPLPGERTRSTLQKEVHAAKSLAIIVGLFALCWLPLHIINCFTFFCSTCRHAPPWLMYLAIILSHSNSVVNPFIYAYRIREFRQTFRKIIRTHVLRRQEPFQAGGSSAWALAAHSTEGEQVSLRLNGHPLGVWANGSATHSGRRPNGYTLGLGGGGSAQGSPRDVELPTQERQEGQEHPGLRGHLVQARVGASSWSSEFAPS
# Adenosine receptor A2a (Rattus norvegicus), sequence (P30543 whole entry): as above
inhibition [1] [%],Ki (Adenosine receptor A2a) [µM],Ki (Adenosine receptor A1 [2]) [µM],inhibition [3] [%],Ratio Ki [4],Ki (Adenosine receptor A1 [5]) [µM],Ki [6] [µM],inhibition [7] [%],Compound
27,> 100,5.53,,,,,,Oc1ccc(-c2nc3ccccn3c2NC2CCCCC2)cc1
54,> 100,3.9,,,,,,Brc1ccc(-c2nc3ccccn3c2NC2CCCCC2)cc1
77,> 100,> 100,57,,,,,c1ccc(-c2nc3ccccn3c2NC2CCCCC2)cc1
64,> 100,> 100,61,,,,,Clc1ccc(-c2nc3ccccn3c2NC2CCCCC2)cc1
,,,,,,2.5,,O=C(Nc1nc(-c2ccccc2)nc2nc(-c3ccccc3)cn12)C1CCCC1
69,> 100,> 100,99,,,,,O=[N+]([O-])c1ccc(-c2nc3ccccn3c2NC2CCCCC2)cc1
75,> 100,> 100,100,,,,,c1ccn2ccnc2c1
,,,,,,,89,c1ccc(CNc2c(-c3ccccc3)nc3ccccn23)cc1
,,,,,,> 10,,CC(=O)CNc1nc(-c2ccccc2)nc2nc(C)cn12
55,> 100,7.61,,,,,,COc1ccc(-c2nc3ccccn3c2NC2CCCCC2)cc1

# Second part, the compound before the results:
Compound,inhibition [1] [%],Ki (Adenosine receptor A2a) [µM],Ki (Adenosine receptor A1 [2]) [µM],inhibition [3] [%],Ratio Ki [4],Ki (Adenosine receptor A1 [5]) [µM],Ki [6] [µM],inhibition [7] [%]
Oc1ccc(-c2cn3ccccc3n2)cc1,85,> 100,> 100,47,,,,
Cc1ccc(-c2nc3ccccn3c2NC2CCCCC2)cc1,83,> 100,2.06,,0.97,2,,
Brc1ccc(-c2cn3ccccc3n2)cc1,87,> 100,> 100,86,,,,
c1ccc(-c2cn3ccccc3n2)cc1,52,> 100,> 100,49,,,,
CC(=O)Nc1nc(-c2ccccc2)nc2nc(C)cn12,,,,,,,> 10,
COc1ccc(-c2cn3ccccc3n2)cc1,61,> 100,> 100,76,,,,
Nc1c(-c2ccccc2)nc2ccccn12,86,> 100,> 100,52,,,,
FC(F)(F)c1ccc(-c2nc3ccccn3c2NC2CCCCC2)cc1,74,> 100,> 100,76,,,,
Fc1ccc(-c2nc3ccccn3c2NC2CCCCC2)cc1,90,> 100,> 100,63,,,,
